Values belong to the molecule of their own block, whether it stands above or below them. Bridge positions count the residues as written; N and C are the ends. Square brackets hold non-standard residues; d marks the D form. Ends that are not written are not given here. Peptide text beside a SMILES is read from it. I, II: the chains in the order shown. S5 = C=CCCC[C@](C)(N)C(=O)O
Columns and labels:
[1] = target: RXFP2 (Homo sapiens, UniProt Q8WXD0); experiment: CAMYEL BRET real-time cAMP activation, HEK-RXFP2 cells; assay type: cell-based
Sequence of RXFP2 (Q8WXD0 whole entry): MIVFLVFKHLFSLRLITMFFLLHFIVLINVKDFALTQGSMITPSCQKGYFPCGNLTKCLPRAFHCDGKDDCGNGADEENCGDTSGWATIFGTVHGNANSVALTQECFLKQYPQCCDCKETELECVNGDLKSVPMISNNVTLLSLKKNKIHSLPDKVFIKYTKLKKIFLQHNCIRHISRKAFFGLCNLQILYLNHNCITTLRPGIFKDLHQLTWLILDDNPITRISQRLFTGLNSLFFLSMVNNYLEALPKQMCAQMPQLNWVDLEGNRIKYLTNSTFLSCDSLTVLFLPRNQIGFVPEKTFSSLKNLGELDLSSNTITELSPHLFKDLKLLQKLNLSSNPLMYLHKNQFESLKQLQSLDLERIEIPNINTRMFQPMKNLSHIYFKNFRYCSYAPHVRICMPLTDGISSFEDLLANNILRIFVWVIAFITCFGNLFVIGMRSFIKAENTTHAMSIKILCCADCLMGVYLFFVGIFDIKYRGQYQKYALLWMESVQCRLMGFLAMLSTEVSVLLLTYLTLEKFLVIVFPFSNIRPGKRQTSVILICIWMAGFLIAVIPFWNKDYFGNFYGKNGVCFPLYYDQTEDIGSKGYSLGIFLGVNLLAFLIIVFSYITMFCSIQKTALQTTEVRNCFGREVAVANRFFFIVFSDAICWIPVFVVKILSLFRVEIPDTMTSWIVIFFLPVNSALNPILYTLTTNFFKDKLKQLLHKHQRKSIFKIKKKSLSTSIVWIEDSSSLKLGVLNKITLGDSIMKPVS
Method in brief: (§1)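 HEK cells stably expressing RXFP1 (HEK293T background) or RXFP2 were transiently transfected with CAMYEL, then reseeded next day in phenol-red-free complete medium with 25 mmol L⁻¹ HEPES. At 37°C, cells got coelenterazine h (5 μmol L⁻¹ final) for a 5-min baseline, then vehicle, forskolin or agonist for 45 min. Read-out was vehicle-subtracted citrine/Rluc BRET ratio, sign-inverted. Agonist curves at 5 and 45 min as % of 10 μmol L⁻¹ forskolin maximum; n=3.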

[2] = target: T1, RXFP3 (Homo sapiens, UniProt Q9NSD7); experiment: CAMYEL BRET inhibition of forskolin-stimulated cAMP, CHO-RXFP3 cells; assay type: cell-based; conditions: agonist 100 nmol L^−1‐10 μmol L^−1, at about 20‐25 minutes
T1 sequence (Q9NSD7 1-469): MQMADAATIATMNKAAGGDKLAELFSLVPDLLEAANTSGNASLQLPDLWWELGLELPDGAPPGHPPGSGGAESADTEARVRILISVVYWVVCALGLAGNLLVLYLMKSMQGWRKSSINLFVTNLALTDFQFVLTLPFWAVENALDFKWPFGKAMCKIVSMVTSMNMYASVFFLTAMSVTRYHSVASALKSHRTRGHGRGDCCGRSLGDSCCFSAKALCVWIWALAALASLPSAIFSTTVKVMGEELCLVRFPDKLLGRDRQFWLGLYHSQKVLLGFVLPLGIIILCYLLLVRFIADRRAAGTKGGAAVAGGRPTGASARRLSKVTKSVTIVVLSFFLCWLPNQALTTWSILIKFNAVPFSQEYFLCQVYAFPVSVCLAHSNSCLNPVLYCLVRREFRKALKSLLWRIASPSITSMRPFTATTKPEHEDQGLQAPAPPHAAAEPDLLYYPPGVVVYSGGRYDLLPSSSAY

[3] = target: T1, RXFP3; experiment: CAMYEL BRET inhibition of forskolin-stimulated cAMP, HEK-RXFP3 cells; assay type: cell-based; conditions: 45 minutes, mean ± SEM, three independent experiments
[4] = test system: GH3B6 cells; conditions: cited from earlier work
[5] = test system: β‐adrenoceptors; experiment: CAMYEL BRET isoprenaline-induced cAMP, HEK293A ΔGαs cells; assay type: cell-based, human; conditions: 10 μmol L^−1
Method in brief: (§2)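 HEK293A parental or Gαs-knockout cells were co-transfected with CAMYEL and RXFP1, then reseeded overnight in phenol-red-free HEPES medium. Isoprenaline (10 μmol L⁻¹) served as a control for endogenous Gαs-coupled β-adrenoceptor signalling. Read-out: vehicle-subtracted, sign-inverted 535/475 nm BRET ratio; three independent experiments.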

[6] = test system: β‐adrenoceptors; experiment: CAMYEL BRET isoprenaline-induced cAMP, HEK293A parental cells; assay type: cell-based, human; conditions: 10 μmol L^−1
Method in brief: as §2

[7] = test system: adenylate cyclase; conditions: cited from earlier work
[8] = test system: adenylate cyclase; experiment: CAMYEL BRET forskolin-induced cAMP, HEK293A ΔGαs cells; assay type: cell-based, human
[9] = test system: adenylate cyclase; experiment: CAMYEL BRET forskolin-induced cAMP, THP-1 CAMYEL cells; assay type: cell-based, human; conditions: high-CAMYEL THP‐1 cells, three independent experiments
[10] = test system: adenylate cyclase; experiment: CAMYEL BRET forskolin-induced cAMP, HEK-RXFP2 cells; assay type: cell-based, human; conditions: 45 minutes
Method in brief: as §1

[11] = test system: adenylate cyclase; experiment: CAMYEL BRET forskolin-induced cAMP, HEK293A parental cells; assay type: cell-based, human; conditions: 45 minutes, three independent experiments
[12] = test system: adenylate cyclase; experiment: CAMYEL BRET forskolin-induced cAMP, HEK-RXFP1 cells; assay type: cell-based, human; conditions: 45 minutes, three independent experiments
Method in brief: as §1

Molecule: thyrotropin‐releasing hormone
cAMP activity reported by AC8‐localized sensor [4]: increases in cAMP activity | cAMP activity reported by cytosolic or plasma membrane FRET biosensors [4]: not the cytosolic or membrane forms

Molecule: CC(C)NCC(O)c1ccc(O)c(O)c1 (centres unmarked) [Isoprenaline]
cAMP response to isoprenaline [5]: abolished in the ΔGαs cells | cAMP response to isoprenaline [6]: robust in the parental cells

Molecule: vasoactive intestinal peptide: treatment of GH3B6 cells in cited work (ref 49) (HSDAVFTDNYTRLRKQMAVKKYLNSILN; ends and bridges not checked; UniProt P01282 125-152, looked up)
cAMP activity reported by AC8‐localized sensor [4]: not detected by an AC8‐localized sensor

Second part, led by results:

potency increase between 5 and 45 minutes ([1]; P < 0.01): ~10 fold | temporal pattern of cAMP activity ([1]; sub‐maximal concentrations): slow, sustained increases
Molecule: I: PTPEMREKLCGHHFVRALVRVCGGPRWSTEA / II: AAATNPARYCCLSGCTQQDLLTLCPY (disulfide I:10-II:11, I:22-II:24, II:10-II:15) [INSL3]

inhibition of forskolin-stimulated cAMP at higher concentrations [2]: Complete or near‐complete inhibition | pEC50 [3]: Ambiguous
Molecule: CC[C@H](C)[C@@H]1NC(=O)[C@H](Cc2ccccc2)NC(=O)[C@H](CCC(=O)O)NC(=O)[C@H](CCCNC(=N)N)NC(=O)CNC(=O)[C@@H](NC(=O)[C@H](CC(C)C)NC(=O)[C@H](CCCNC(=N)N)NC(=O)[C@@H](NC(=O)CNC(=O)[C@H](Cc2ccc(O)cc2)NC(=O)[C@@H]2CCCN2C(=O)[C@H](C)NC(=O)[C@H](C)NC(=O)[C@@H](N)CCCNC(=N)N)C(C)C)CSSC[C@H](N)C(=O)N[C@@H](CCCCN)C(=O)N[C@@H](Cc2c[nH]c3ccccc23)C(=O)NCC(=O)N[C@@H](C)C(=O)N[C@@H](CO)C(=O)N[C@@H](CCCCN)C(=O)N[C@@H](CO)C(=O)N[C@@H](CCC(=O)O)C(=O)N[C@@H]([C@@H](C)CC)C(=O)N[C@@H](CO)C(=O)N[C@@H](CO)C(=O)N[C@@H](CC(C)C)C(=O)N[C@H](C(=O)O)CSSC[C@@H](C(=O)NCC(=O)NCC(=O)N[C@@H](CO)C(=O)N[C@@H](CCCNC(=N)N)C(=O)N[C@@H](Cc2c[nH]c3ccccc23)C(=O)O)NC(=O)[C@H]([C@@H](C)O)NC(=O)[C@H](Cc2ccccc2)NC(=O)[C@H]([C@@H](C)CC)NC(=O)[C@H](C(C)C)NC(=O)[C@H](C)NC(=O)[C@H](CCCNC(=N)N)NC1=O [Analogue 2]

inhibition of forskolin-stimulated cAMP at higher concentrations [2]: Complete or near‐complete inhibition
Molecule: CC[C@H](C)[C@@H]1NC(=O)[C@H](Cc2ccccc2)NC(=O)[C@@](C)(NC(=O)[C@H](CCCNC(=N)N)NC(=O)CNC(=O)[C@@H](N)CO)CCCC=CCCC[C@@](C)(C(=O)N[C@H](C(=O)N[C@H](C(=O)N[C@@H](Cc2ccccc2)C(=O)N[C@H](C(=O)N[C@@H](CO)C(=O)NCC(=O)NCC(=O)N[C@@H](CO)C(=O)N[C@@H](CCCNC(=N)N)C(=O)N[C@@H](Cc2c[nH]c3ccccc23)C(N)=O)[C@@H](C)O)[C@@H](C)CC)C(C)C)NC(=O)[C@H](CCCNC(=N)N)NC1=O [Peptide 5] (H-SGR[S5]FIR[S5]VIFTSGGSRW-NH2; staple 4-8; N-terminus and C-terminus assumed)

potency of forskolin (pEC50) ([8]; 45 minutes, HEK293A ΔGαs with re‐expression of Gαs, three independent experiments): 7.1 ± 1.29 | potency of forskolin (pEC50) ([9]; 5 minutes): 5.29 ± 0.03 | potency of forskolin (pEC50) ([9]; 45 minutes): 4.93 ± 0.05 | potency (pEC50) of forskolin ([10]; HEK‐RXFP2, three independent experiments): 5.92 ± 0.08 | potency (pEC50) of forskolin [12]: 6.77 ± 0.07
Molecule: C=C[C@@]1(C)CC(=O)[C@]2(O)[C@@]3(C)[C@@H](O)CCC(C)(C)[C@@H]3[C@H](O)[C@H](OC(C)=O)[C@@]2(C)O1 [forskolin]
affinity for adenylate cyclase in the absence of Gαs [7]: lower affinity for adenylate cyclase in the absence of Gαs | forskolin-induced cAMP activity ([8]; HEK293A ΔGαs, without Gαs re-expression): very weak cAMP activity | forskolin concentration required to detect a cAMP increase ([8]; HEK293A ΔGαs, increase only transient): > 10 µmol/L | forskolin potency in HEK‐RXFP2 relative to HEK‐RXFP1 cells ([10]; P < 0.01): nearly ten times lower than that seen in the HEK‐RXFP1 cells | potency of forskolin (pEC50) [11]: 5.91 ± 0.04

— paper PMC6153321 (Pharmacology Research & Perspectives, 2018)
